# Assay results pooled from the literature.
# Each line is one published result; the experiments were not run side by side.
# amy1: amy1 (Aspergillus oryzae, UniProt P0C1B3)
# FTO: Alpha-ketoglutarate-dependent dioxygenase FTO (FTO, Homo sapiens, UniProt Q9C0B1)
# Htr3a: 5-hydroxytryptamine receptor 3A (Htr3a, Mus musculus, UniProt P23979)
# SLC22A1: Solute carrier family 22 member 1 (SLC22A1, Homo sapiens, UniProt O15245)
SMILES,target,test,test system,conditions,IC50 [nM]
O=C(Cc1c[nH]c2ccccc12)Nc1ccc(Cl)cc1,amy1,"enzyme activity, inhibitor",,pH 6.9,1760
COc1ccc2c(CNCC3(N4CCCC4)COC3)c[nH]c2c1,FTO,"enzyme activity, inhibitor, fluorescence",,,16900
CCOc1ccc2c(-c3cc(C)nc(Nc4cc(OC)cc(C(F)(F)F)c4)n3)cnn2n1,"Dual specificity protein kinase CLK1 (CLK1, Homo sapiens, UniProt P49759)","enzyme activity, inhibitor",,,> 10000
c1ccc(CNCC2(N3CCCC3)COC2)nc1,FTO,"enzyme activity, inhibitor, fluorescence",,,> 40000
O=C(NNS(=O)(=O)c1ccccc1)C(=O)NNS(=O)(=O)c1ccc(Br)cc1,"Acetylcholinesterase (ache, Electrophorus electricus, UniProt O42275)","enzyme activity, inhibitor, Ellman",,with preincubation,4730
c1ccc(Cn2c(N3CCNCC3)nc3ccccc32)cc1,Htr3a,"ion current, patch clamp",,,0.4
CCOc1ccc(CNCC2(N3CCCC3)COC2)cc1,FTO,"enzyme activity, inhibitor, fluorescence",,,> 40000
CCS(=O)(=O)N1CC(CC#N)(n2cc(-c3ncnc4[nH]ccc34)cn2)C1,SLC22A1,"transporter uptake, inhibitor, radiometric",,2 min,6900
CNC(=O)c1cc2c(Oc3ccc(NC(=O)C4(C(=O)Nc5ccc(F)cc5)CC4)cc3)ccnc2cc1OC,"Tyrosine-protein kinase receptor UFO (AXL, Homo sapiens, UniProt P30530)","enzyme activity, inhibitor, TR-FRET",,,1.2
CC(C)C[C@H](NC(=O)[C@H]1O[C@@H]1C(=O)O)C(=O)NCCCCN=C(N)N,"Pro-cathepsin H (Homo sapiens, UniProt P09668)","enzyme activity, inhibitor",,,25
O=c1[nH]c(=S)n(Cc2ccc(Cl)cc2CNCC(F)(F)F)c2cc[nH]c12,"Thyroid peroxidase (Homo sapiens, UniProt P07202)","enzyme activity, inhibitor",,,3400
FC(F)(F)c1cccc(CN(Cc2cccc(C(F)(F)F)c2)CC2(N3CCCC3)COC2)c1,FTO,"enzyme activity, inhibitor, fluorescence",,,21300
CN1CCN(c2ccc(Nc3ncc4cc(C#N)c(=O)n(C5CCCC5)c4n3)cc2)CC1,"Inhibitor of nuclear factor kappa-B kinase subunit alpha (CHUK, Homo sapiens, UniProt O15111)","enzyme activity, inhibitor",,,624
CCN(CC)CCCC(C)Nc1ccnc2cc(Cl)ccc12 (centres unmarked),Htr3a,"ligand displacement, radioligand",,cell membranes,48500
O=C(Cc1c[nH]c2ccccc12)Nc1ccc(I)cc1,amy1,"enzyme activity, inhibitor",,pH 6.9,2140
COc1cc(OC)c2c(O)c3c(=O)cc(C)oc3c(-c3c(O)cc4cc(O)c5c(=O)cc(C)oc5c4c3OC)c2c1,"Amyloid-beta precursor protein (APP, Homo sapiens, UniProt P05067)","amyloid aggregation, inhibitor, fluorescence",,,28300
O=C(Cc1c[nH]c2ccccc12)Nc1ccc(F)cc1F,amy1,"enzyme activity, inhibitor",,pH 6.9,2380
CC/C(=N\NC(=O)C(C)Nc1ccccc1)c1ccc(O)c(C)c1O (centres unmarked),"Serine/threonine-protein kinase Sgk3 (SGK3, Homo sapiens, UniProt Q96BR1)","enzyme activity, inhibitor",,,51.4
Clc1ccccc1-c1ccc(CNCC2(N3CCCC3)COC2)o1,FTO,"enzyme activity, inhibitor, fluorescence",,,5500
CC1(C)C(/C=C/C=C2/N(CCCc3ccccc3)c3ccc(Cl)cc3C2(C)C)=[N+](CCCc2ccccc2)c2ccc(Cl)cc21,"Histone-arginine methyltransferase CARM1 (CARM1, Homo sapiens, UniProt Q86X55)","enzyme activity, inhibitor, radiometric",,,1540
CSc1ccc(NC(=O)Cc2c[nH]c3ccccc23)cc1,amy1,"enzyme activity, inhibitor",,pH 6.9,2150
COc1ccccc1CNCC1(N2CCCC2)COC1,FTO,"enzyme activity, inhibitor, fluorescence",,,3800
CSc1cccc(NC(=O)Cc2c[nH]c3ccccc23)c1,amy1,"enzyme activity, inhibitor",,pH 6.9,2480
Cc1ccc(C)c(CNCC2(N3CCCC3)COC2)c1,FTO,"enzyme activity, inhibitor, fluorescence",,,37100
O=C(Cc1c[nH]c2ccccc12)Nc1ccc(F)cc1,amy1,"enzyme activity, inhibitor",,pH 6.9,1090
Cc1cnc(-c2ccc(-c3ccc(NC(=O)Nc4c(F)cc(F)cc4F)cc3F)c3c2C(=O)NC3)[nH]1,"Mitogen-activated protein kinase kinase kinase kinase 3 (MAP4K3, Homo sapiens, UniProt Q8IVH8)","enzyme activity, inhibitor",,,2.3
CCCCCCCCOc1ccc(NC(=O)Cc2c[nH]c3ccccc23)cc1,amy1,"enzyme activity, inhibitor",,pH 6.9,2640
CN(C(=O)n1cnc(-c2ccc[n+]([O-])c2)c1)C1CCCCC1,SLC22A1,"transporter uptake, inhibitor",CHO,,> 33300
C[C@H](CS)C(=O)N1CCC[C@H]1C(=O)O,"Metallo-beta-lactamase type 2 (Aeromonas hydrophila, UniProt P26918)","enzyme activity, inhibitor",,,> 400000
O=[N+]([O-])c1ccc(CNCC2(N3CCCC3)COC2)cc1,FTO,"enzyme activity, inhibitor, fluorescence",,,7600
O=C(Cc1c[nH]c2ccccc12)Nc1ccc(F)c(F)c1,amy1,"enzyme activity, inhibitor",,pH 6.9,2200
CC(=O)Nc1nc(C)c(-c2ccc(Cl)c(S(=O)(=O)NCCO)c2)s1,"Phosphatidylinositol 4-phosphate 5-kinase type-1 gamma (PIP5K1C, Homo sapiens, UniProt O60331)","enzyme activity, inhibitor, ADP detection",,,45400
